# Article PMC6570502 (Chembiochem : a European journal of chemical biology, 2019)
# Substitutions are numbered along the chain they refer to.
# Columns and labels:
# wild type KDM4A = biological target: T1, wild type KDM4A (Homo sapiens, UniProt O75164); test: MALDI demethylase assay, H3K9me3 substrate peptide, wild type enzyme; format: biochemical
# T1 sequence (O75164 1-1064): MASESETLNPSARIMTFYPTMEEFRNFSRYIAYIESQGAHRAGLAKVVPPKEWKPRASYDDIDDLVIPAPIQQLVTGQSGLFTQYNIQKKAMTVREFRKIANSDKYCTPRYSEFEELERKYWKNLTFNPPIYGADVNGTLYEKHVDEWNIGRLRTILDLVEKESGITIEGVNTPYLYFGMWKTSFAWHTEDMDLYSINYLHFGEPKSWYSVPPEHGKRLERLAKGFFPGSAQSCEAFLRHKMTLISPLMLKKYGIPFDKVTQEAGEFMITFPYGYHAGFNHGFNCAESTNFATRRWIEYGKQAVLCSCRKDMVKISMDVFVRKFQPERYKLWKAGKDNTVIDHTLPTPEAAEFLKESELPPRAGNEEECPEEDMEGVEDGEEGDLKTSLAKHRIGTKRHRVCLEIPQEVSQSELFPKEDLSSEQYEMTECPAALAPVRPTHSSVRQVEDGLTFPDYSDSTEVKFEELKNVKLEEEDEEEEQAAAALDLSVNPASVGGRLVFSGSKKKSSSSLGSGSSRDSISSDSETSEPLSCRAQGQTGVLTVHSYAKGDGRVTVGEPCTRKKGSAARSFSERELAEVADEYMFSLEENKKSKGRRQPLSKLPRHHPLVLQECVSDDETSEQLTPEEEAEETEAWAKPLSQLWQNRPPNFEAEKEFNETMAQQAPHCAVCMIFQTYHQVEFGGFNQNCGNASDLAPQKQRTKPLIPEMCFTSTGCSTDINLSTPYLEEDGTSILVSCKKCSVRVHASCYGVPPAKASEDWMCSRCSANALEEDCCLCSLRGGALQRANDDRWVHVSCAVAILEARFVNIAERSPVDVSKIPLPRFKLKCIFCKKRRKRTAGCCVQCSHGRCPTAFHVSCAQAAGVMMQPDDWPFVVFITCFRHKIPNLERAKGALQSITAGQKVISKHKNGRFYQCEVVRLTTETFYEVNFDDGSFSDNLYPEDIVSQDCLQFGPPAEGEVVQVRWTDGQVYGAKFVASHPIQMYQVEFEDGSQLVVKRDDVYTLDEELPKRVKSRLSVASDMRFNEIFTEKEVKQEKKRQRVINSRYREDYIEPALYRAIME
# KDM4A S288A mutant = biological target: T2, KDM4A S288A mutant (Homo sapiens, UniProt O75164, S288A); test: MALDI demethylase assay, H3K9me3 substrate peptide, S288A mutant; format: biochemical
# T2 sequence (O75164 1-1064 S288A): T1 sequence (O75164 1-1064) with S288A
# Summary of the method: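 KDM4A mutant demethylation of H3K9me3 peptide, read by MALDI-MS and expressed as % inhibition of demethylase activity, with wild type and the four active-site mutants run under the same conditions. The 2KG cofactor was cut from the 1 mM of the initial activity assay to 50 μM, about 3–4-fold above the enzymes' 2KG KM. KM came from an FDH/NAD+-coupled NADH fluorescence assay.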
# [1] = scaffold test under the optimized assay conditions (50 μM 2KG), Figure S7
# [2] = 100 μM compound, 50 μM 2KG, MALDI-MS
inhibition of demethylase activity (wild type KDM4A; [1]),inhibition of demethylase activity (KDM4A S288A mutant; [1]),inhibition of demethylase activity (wild type KDM4A; [2]),inhibition of demethylase activity (KDM4A S288A mutant; [2]),Structure (SMILES)
inhibited,inhibited,–,–,"O=C(O)c1ccc(O)c2ncccc12 [IOX1, 5-carboxy-8-hydroxyquinone]"
inhibited,inhibited,significantly inhibited,significantly inhibited,"O=C(O)CNC(=O)C(=O)O [compound 2, N-oxalylglycine]"
